A selection: hits, their analogues and other compounds. The true share with any hit is near 2.9%.
TRPC4 agonist = activators of mouse TRPC4 channel. Q9QUQ5. HEK293 TRPC4beta/mu-opioid, Fluo4 calcium fluorescence; hits give high values. B-score at 10 µM. hit rate 0.49% among 310,000. AID 2237;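 active = B-score above 5 SD of library B-scores, and initial fluorescence ratio not above library mean plus 5 SD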;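 note: positive B-score marks a calcium rise read as TRPC4 activation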
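Assay system – TRPC4beta and mu-opioid receptor HEK293 stable cells · Measured by – Fluo4 fluorescence, kinetic · Schedule – dye loading 45 min room temperature, 110 s kinetic read · Read-out – B-scored integrated calcium fluorescence ratio · Controls – buffer and maximal DAMGO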
TRPC6 activator = activators of mouse TRPC6 channel; HEK293-TRPC6 membrane potential dye fluorescence; hits give high values; hit rate 0.13% among 310,000; AID 2550; B-score at 10 µM; Q61143;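 active = B-score of the integrated fluorescence ratio above library mean plus 3 SD, and starting fluorescence ratio within library mean plus 5 SD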;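 note: higher score means more depolarization so channel activation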
TRPC4 potent = allosterically enhances the mouse TRPC4 cation channel. B-score at 10 µM. hit rate 0.42% among 310,000. HEK293 TRPC4beta/mu-opioid, DAMGO EC20, Fluo-4 Ca2+ flux; hits give high values;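 active = B-score of calcium response area above 5 SD of library B-scores, with initial fluorescence ratio within 5 SD of library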;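 note: B-score of integrated fluorescence ratio over time as area under calcium response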
Kir21 block = blocks the mouse Kir2.1 inward-rectifier potassium channel; P35561; HEK293-Kir2.1, FluxOR thallium flux fluorescence; hits give low values; B-score at 10 µM; hit rate 0.85% among 310,000;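 active = fluorescence ratio B-score at or below minus 3 SD of library scores, with starting-brightness B-score within 2 SD, cut at about -4.2 in these data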;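 note: channel flux triggered by added potassium and thallium sulfate stimulus; B-score of peak minus minimum fluorescence over baseline after thallium stimulus; more negative B-score means stronger Kir2.1 block with less thallium influx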
Target sequence (P35561 whole entry, looked up): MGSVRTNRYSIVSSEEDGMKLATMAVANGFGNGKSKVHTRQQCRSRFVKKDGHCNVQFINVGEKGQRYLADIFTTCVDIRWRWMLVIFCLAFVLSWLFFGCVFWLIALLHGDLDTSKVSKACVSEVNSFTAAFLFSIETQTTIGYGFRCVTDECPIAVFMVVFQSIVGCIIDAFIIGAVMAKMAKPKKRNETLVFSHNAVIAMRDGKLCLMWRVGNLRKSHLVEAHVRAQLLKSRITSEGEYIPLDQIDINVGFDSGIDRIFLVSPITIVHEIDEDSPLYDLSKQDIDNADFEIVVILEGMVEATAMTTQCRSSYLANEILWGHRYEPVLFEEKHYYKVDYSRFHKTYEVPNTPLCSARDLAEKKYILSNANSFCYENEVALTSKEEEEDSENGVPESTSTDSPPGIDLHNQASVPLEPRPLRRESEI
TRPC4 inh = TRPC4 (mouse) channel inhibition; HEK293 TRPC4beta/mu-opioid, DAMGO-evoked Fluo4 calcium flux; hits give low values; B-score at 10 µM; hit rate 0.39% among 300,000; AID 2247;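 active = B-score over 3 SD under the library average, no early fluorescence shift, positive overall ratio signal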
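Assay system: Stable TRPC4beta/mu-opioid receptor HEK293 cells | Reagent: DAMGO in two steps, submaximal then maximal | Compound dosing: Single concentration per test compound | Signal: Fluo4 Ca2+ flux fluorescence | Evaluation: Per-well B score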
TRPC6 inh = blocks the mouse TRPC6 cation channel | Q61143 | HEK293-TRPC6, membrane potential dye, ACh-evoked depolarization; hits give low values | B-score at 10 µM | hit rate 1.1% among 310,000;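 active = B-score under library mean minus 3 SD, initial fluorescence not abnormally high, positive integrated signal ratio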;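 note: B-score derived from integrated fluorescence ratio over the kinetic read; more negative B-score means stronger inhibition of depolarization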
TRPC4 sel inh 2 = second check of whether TRPC6 inhibitors also affect mouse TRPC4. AID 2776. HEK293 TRPC4/MOR, membrane potential dye fluorescence; channel activated by saturating DAMGO dose. shares compounds with TRPC6 inh. inhibition, % at 10 µM. hit rate 42% among 920;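 active = compounds whose fluorescence signal differed from control wells by over 3 SD, either direction, in both duplicate plates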
TRPC4 spec = tests whether TRPC6 inhibitors also affect mouse TRPC4 | hit rate 61% among 920 | shares compounds with TRPC6 inh | HEK293 TRPC4/mu-opioid, membrane potential fluorescence | AID 2777 | activity change, negative = inhibition, % at 10 µM;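 active = rise or fall in signal beyond 3 SD of buffer-only wells in both replicate plates, either sign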;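 note: integrated kinetic ratio of fluorescence range over baseline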
HEK293 MPD ctr 2-1 = second check of TRPC6 inhibitor effects in parental HEK293 cells; shares compounds with TRPC6 inh; parental HEK293 membrane potential dye fluorescence; maximal acetylcholine challenge after compound addition; signal change vs control, % at 10 µM; hit rate 31% among 920; AID 2779;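 active = membrane potential signal moving either way by over 3 SD of the maximum-effect control, in both duplicate plates, meaning non-specific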
HEK293 MPD ctr-1 = checks TRPC6 inhibitor effects in parental HEK293 cells | shares compounds with TRPC6 inh | parental HEK293 membrane potential dye fluorescence | membrane potential signal change, % at 10 µM | hit rate 60% among 920;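 active = membrane potential signal shifting up or down by more than 3 SD of buffer-only wells, on both duplicate plates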
HEK293 MPD ctr-2 = counter-screen for TRPC6 modulators: effect in parental HEK293 cells | shares compounds with TRPC6 inh | membrane potential dye fluorescence | membrane potential signal change, % at 10 µM | hit rate 51% among 2,400;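 active = membrane potential signal moves up or down beyond 5 SD from buffer-only wells, on both duplicate plates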
HEK293 MPD ctr 2-2 = second check of TRPC6 modulator effects in parental HEK293 cells. shares compounds with TRPC6 inh. membrane potential dye fluorescence; after compound, maximal acetylcholine stimulation. inhibition, % at 10 µM. hit rate 14% among 2,400;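 active = membrane potential signal drops by more than 5 SD from the mean control signal, in both duplicate plates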;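 note: plate controls were acetylcholine ECmax control wells for no effect and buffer only wells for full effect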
TRPC4 ctr mod = mouse TRPC4 off-target activity of TRPC6 modulators. shares compounds with TRPC6 inh. hit rate 69% among 2,400. percent change from control (negative = decrease, positive = increase), % at 10 µM. HEK293 TRPC4/mu-opioid, membrane potential fluorescence;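 active = membrane potential signal moved up or down beyond 5 SD of buffer control wells, in both duplicate plates, actives on both sides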;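 note: plate controls were assay buffer wells for no effect and DAMGO maximal-effect wells for full effect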
TRPC4 ctr inh 2 = mouse TRPC4 off-target activity of TRPC6 modulators, second screen; shares compounds with TRPC6 inh; HEK293 TRPC4/mu-opioid, membrane potential dye fluorescence; stimulated with maximal-effect DAMGO; inhibition, % at 10 µM; hit rate 55% among 2,400;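 active = drop in membrane potential signal beyond 5 SD of the control wells in both duplicate plates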;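 note: TRPC4 counter screen for TRPC6 hits run under conditions tuned for TRPC6 not TRPC4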
TRPC6 inh conf = confirmation of mouse TRPC6 inhibitors. hit rate 43% among 3,300. HEK293-TRPC6, membrane potential dye, ACh-evoked depolarization. shares compounds with TRPC6 inh. inhibition, % at 10 µM;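 active = fluorescence ratio falls more than 5 SD below the full-stimulation control mean, in both duplicate runs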;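 note: integrated fluorescence ratio of peak minus minimum over baseline after agonist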
TRPC6 act conf = mouse TRPC6 activator confirmation | shares compounds with TRPC6 inh | HEK293-TRPC6 membrane potential dye fluorescence, FDSS | activation, % at 10 µM | hit rate 11% among 2,800;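 active = ratio signal rise beyond 5 SD above unstimulated control wells' mean, seen in both duplicate runs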;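 note: plate controls were buffer EC0 wells for no effect and acetylcholine ECmax response for full effect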
Active calls of the source: *; i = inactive; . = no result given; + = active, no number.

SMILES	TRPC4 agonist	TRPC6 activator	TRPC4 potent	Kir21 block	TRPC4 inh	TRPC6 inh	TRPC4 sel inh 2	TRPC4 spec	HEK293 MPD ctr 2-1	HEK293 MPD ctr-1	HEK293 MPD ctr-2	HEK293 MPD ctr 2-2	TRPC4 ctr mod	TRPC4 ctr inh 2	TRPC6 inh conf	TRPC6 act conf
Cc1nn2c(NCCOCCO)c3c(nc2c1-c1ccccc1)CCC3	i	i	i	0.26	i	i	.	.	.	.	.	.	.	.	.	.
COc1ccc(/C=C2/C(=N)N3N=C(CC(=O)N4CCCC4)SC3=NC2=O)cc1	i	12*	i	1.4	i	i	.	.	.	.	163%*	i	24%*	i	i	84%*
Cc1ccc(C(=O)NC(=S)Nc2ccccc2N2CCOCC2)cc1C	i	i	i	-0.25	i	i	.	.	.	.	.	.	.	.	.	.
CN(C)Cc1c(O)ccc2cc(-c3nc4ccccc4n3C)c(=O)oc12	i	i	i	-3.3	i	-5*	.	.	.	.	444%*	i	-24%*	i	i	i
CCCN(CCC)c1nc2ccccc2n2c(C)nnc12	i	i	i	0	i	i	.	.	.	.	.	.	.	.	.	.
CC(C)(C)c1ccc(S(=O)(=O)N2CCCCC2)cc1	i	i	i	1.9	i	i	.	.	.	.	.	.	.	.	.	.
CCOc1ccc(/C=C/c2nc(C#N)c(NCCCN(C)C)o2)cc1	i	i	i	-1.8	i	-5.5*	.	.	.	.	i	i	i	56%*	38%*	i
CCN(CC)S(=O)(=O)c1ccc(N2CCCCC2)c(NC(=O)c2ccncc2)c1	i	i	i	1.7	i	-6.6*	i	10%*	i	6.7%*	.	.	.	.	i	.
CC1Cn2c(nc3sc4c(c3c2=O)CC(C)(C)OC4)N1CCO (stereo not drawn)	i	i	i	-0.6	i	i	.	.	.	.	.	.	.	.	.	.
CCN(CC)C(=O)c1csc(Nc2ccc(C)cc2)n1	i	i	i	0.96	i	-5.8*	.	.	.	.	i	i	i	i	i	i
CN(C)CCCNc1nc(-c2ccc(Cl)cc2)nc2ccccc12	i	i	i	-0.42	i	-7.7*	53%*	-31%*	34%*	-414%*	.	.	.	.	70%*	i
C=CCN1C=CC=C/C1=C1\SC(=S)N(C)C1=O	i	i	i	0	i	-5.1*	.	.	.	.	i	i	i	i	i	i
